According to paper PMC7771297 (Oncogene, 2017):

Key:
[1] = test system: PAIII rat prostate adenocarcinoma cells; assay: IP-MS of PTHrP1–17 in PAIII conditioned media with MMP inhibition; type: cell-based
[2] = test system: SAOS-2 osteosarcoma cells; assay: IP-MS of PTHrP1–17 in SAOS-2 conditioned media with exogenous MMP-3; type: cell-based, human; conditions: SAOS-2+MMP-3 100 ng/ml; SAOS-2 alone = 0.004
PTH1R [3] = conditions: PTH1R overexpressing CHO-K1 cells; cited from earlier work
PTH1R [4] = conditions: PTH1R overexpressing CHO-K1 cells; cited from earlier work; remark: listed apart in the source
MMP-3 = MMP-3 (Homo sapiens, UniProt P08254); assay: MMP-3 processing of PTHrP; type: in vitro ADME; conditions: MALDI-TOF
Summary of the method: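 Recombinant PTHrP1–86 (100 ng) was digested 1 h with active MMP-3 (100 ng) in 0.15 M NaCl, Tris pH 7.6 buffer. Products were resolved by SDS-PAGE with Coomassie staining and by immunoblot. N-terminal sequencing was done, and for MALDI-TOF peptides were C18-extracted and mixed with α-cyano-4-hydroxycinnamic acid matrix.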

[5] = test system: ERK phosphorylation in MSCs; assay: ERK phosphorylation in primary MSCs; type: cell-based, mouse; conditions: 10 nM, 5 min, vs control or scrambled peptide
[6] = test system: ERK phosphorylation in MC3T3 osteoblasts; assay: ERK phosphorylation in osteoblasts; type: cell-based, mouse; conditions: 10 nM, 5 min, serum free media, vs control or scrambled peptide
[7] = test system: CREB phosphorylation in MC3T3 osteoblasts; assay: CREB phosphorylation in MC3T3 osteoblasts; type: cell-based, mouse; conditions: MC3T3, 10 nM for 5 min in serum free media
Summary of the method: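 Immunoblot of MC3T3 osteoblasts exposed to peptides for 5 min in serum-free media. Controls were serum-free (S0), 10% serum (S10) and a scrambled peptide. Cells were lysed in RIPA buffer (pH 8) and protein was measured by BCA. Blots were blocked in 5% BSA for 1 h, probed with primary antibody then HRP-conjugated secondary, with actin as loading control. Run in triplicate.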

PTH1R [8] = biological target: T1, PTH1R (Mus musculus, UniProt P41593); assay: cAMP production in MC3T3 osteoblasts; type: cell-based; conditions: MC3T3, 10 nM for 15 min, n = 5/group
T1 sequence (P41593 27-591): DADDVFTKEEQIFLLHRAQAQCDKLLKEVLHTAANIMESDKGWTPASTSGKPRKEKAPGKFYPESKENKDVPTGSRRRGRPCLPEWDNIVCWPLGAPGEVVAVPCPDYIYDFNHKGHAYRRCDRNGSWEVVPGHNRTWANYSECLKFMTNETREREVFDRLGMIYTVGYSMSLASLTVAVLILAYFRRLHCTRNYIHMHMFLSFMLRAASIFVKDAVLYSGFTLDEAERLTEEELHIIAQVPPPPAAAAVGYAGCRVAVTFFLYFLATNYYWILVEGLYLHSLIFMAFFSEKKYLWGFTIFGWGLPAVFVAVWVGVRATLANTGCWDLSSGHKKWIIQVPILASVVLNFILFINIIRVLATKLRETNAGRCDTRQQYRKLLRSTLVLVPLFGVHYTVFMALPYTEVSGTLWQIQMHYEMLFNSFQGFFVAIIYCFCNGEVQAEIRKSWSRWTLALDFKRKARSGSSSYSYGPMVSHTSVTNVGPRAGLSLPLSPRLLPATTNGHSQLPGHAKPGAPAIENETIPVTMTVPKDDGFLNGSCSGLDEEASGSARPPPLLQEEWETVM
Summary of the method: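 MC3T3 osteoblasts were plated at 2.5 × 10^4 cells/well and exposed to peptides for 15 min (range 1–100 tested), n = 5/group. cAMP was measured with the cAMP-Glo luminescent assay. The forskolin analogue NKH477 (15 min) served as positive control. Groups were compared by ANOVA with Tukey's test.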

PTH1R [9] = biological target: T1, PTH1R; assay: Calcium flux in MC3T3 osteoblasts; type: cell-based; conditions: MC3T3, 10 nM, fluorescence in individual cells, n = 20/group
Summary of the method: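 MC3T3 cells (1 × 10^5) were loaded with Fluo-4 Direct calcium reagent and imaged by time-lapse fluorescence microscopy before and after peptide addition (0 and 60 s frames shown). Fluorescence rise was quantified in individual cells, n = 20/group, from three fields of view per condition.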

PTH1R [10] = biological target: T1, PTH1R; assay: ERK phosphorylation in PTH1R knockdown MC3T3 cells; type: cell-based; conditions: shPTH1R MC3T3 versus control shRNA, 10 nM for 5 min
Summary of the method: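 PTH1R knockdown MC3T3 clones were made by lentiviral transduction of a pool of three shRNAs, with scrambled-sequence shControl clones; clone D was used. Cells got peptides for 5 min and were lysed in RIPA. Phospho-ERK immunoblots were blocked in 5% BSA, detected with HRP secondary and normalised to actin loading control. Triplicate experiments.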

PTH1R [11] = biological target: T1, PTH1R; assay: Calcium flux in PTH1R knockdown MC3T3 cells; type: cell-based; conditions: shPTH1R versus shControl MC3T3, 10 nM
Summary of the method: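 Stable shPTH1R MC3T3 clones came from lentiviral transduction of three pooled PTH1R shRNAs; shControl clones carried a scrambled sequence. Cells (1 × 10^5) were loaded with Fluo-4 Direct. Time-lapse microscopy followed fluorescence after peptide addition. Increases (RFU) were measured in single cells, n = 20/group, from three fields per condition. A second shPTH1R clone was also tested.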

osteoblasts = assay: Tumour necrosis factor-α-induced cell death of osteoblasts; type: cell-based
MSCs = assay: Migration of primary MSCs; type: cell-based, mouse; conditions: 10 nM in serum free media, 6 h / 5-h (methods), n = 3/group
MC3T3 cells = assay: Migration of MC3T3 osteoblasts; type: cell-based, mouse; conditions: MC3T3, 10 nM in serum free media, 6 h / 5-h (methods), n = 3/group
Summary of the method: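 Modified Boyden chamber assay: after 24-h serum starvation, 5 × 10^5 MC3T3 cells were seeded in the upper chamber (n = 3/group). Migration toward peptide in serum-free media ran at 37 °C, 5 h per methods (6 h in legend). Serum-free and 1% serum media were negative and positive controls. Cells were counted per ×20 field in five micrographs per condition.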

SCID-Beige mice [12] = assay: Murine model of ectopic bone formation; type: in vivo, mouse; conditions: 40 μg/kg/day s.c., 21 days
Summary of the method: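 Gelfoam sponges loaded with 1 × 10^6 bone marrow MSCs from C57BL/6 mice were implanted s.c. into randomized 6-week-old male SCID-Beige mice, two implants per flank, n = 3/group. After 1-week recovery, peptides or vehicle were injected s.c. daily at 40 μg/kg/day for 21 days. Ossicles were excised for μCT and trichrome histology, with bone matrix quantified.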

RANKL = RANKL expression in whole bone marrow co-cultures; type: cell-based, mouse; conditions: 10 nM for 48 h
osteoprotegerin (OPG) = assay: OPG expression in whole bone marrow co-cultures; type: cell-based, mouse; conditions: 10 nM for 48 h
SCID-Beige mice [13] = assay: In vivo calvarial injection assay; design: species or system mouse; conditions: 2 μg s.c. over the calvaria every 6 h for 3 days, n = 3/group
Summary of the method: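 Randomized 4–6-week-old female SCID-Beige mice (n = 3/group) received 2 μg peptide s.c. over the calvaria every 6 h for 3 days. Calvariae were harvested 10 h after the last injection, fixed and scanned by high-resolution μCT. They were then decalcified (14% EDTA, pH 7.4, 3 days) and paraffin-embedded, and 5 μm sections were stained with H&E, trichrome and TRAcP. Bone-lining multinucleated TRAcP-positive osteoclasts were counted per μm bone.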

[14] = test system: calvariae of Rag2−/− neonates; assay: Neonatal calvaria ex vivo assay; design: species or system mouse; conditions: 10 nM, 14 days, n = 4/group
Summary of the method: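 Calvariae were isolated from 4-day-old Rag2−/− neonates and kept in organ culture. They were exposed to peptides for 14 days, n = 4/group.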

[15] = bone marrow cultures, n = 3/group

Sequence of MMP-3 (P08254 100-272 limits assumed): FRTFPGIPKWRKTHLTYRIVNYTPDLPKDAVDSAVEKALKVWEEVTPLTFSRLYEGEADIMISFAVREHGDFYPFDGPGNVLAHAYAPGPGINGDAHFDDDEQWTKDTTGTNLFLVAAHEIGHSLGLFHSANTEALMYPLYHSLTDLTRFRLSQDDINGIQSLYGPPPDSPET

CNC(=O)[C@H](Cc1c[nH]c2ccccc12)NC(=O)[C@@H](CC(=O)NO)CC(C)C [GM6001]
reduction of the amount of PTHrP1–17 in conditioned media ([1]; PAIII, GM6001 10 μM, serum free 24 h, IP-MS with SIS1–17): 77%
ratio of endogenous PTHrP1–17 to PTHrP1–17 SIS (peak areas) ([1]; PaIII+GM6001 10 μM, PaIII alone = 0.13): 0.03

MMP-3: recombinant MMP-3 (Millipore, #444217) added to SAOS-2 cells
ratio of endogenous PTHrP1–17 to PTHrP1–17 SIS (peak areas) [2]: 0.03

PTHrP1–16: N-terminal PTHrP fragment of a recent study (ref 31) (AVSEHQLLHDKGKSIQ; UniProt P12272 37-52, looked up, fragment)
cAMP production (PTH1R [3]): does not result in cAMP production
calcium flux (PTH1R [4]): no effect on calcium flux

PTHrP1–36: mature 36 amino acid form of parathyroid hormone-related protein (ProImmune)
further cleavage of PTHrP1–36 by MMP-3 (MMP-3; 0.15 M NaCl, 50 mM Tris pH 7.6): further cleaved to distinct stable peptide products
time in which MMP-3 generated the main PTHrP products (MMP-3; kinetic analyses): ≤ 1 h
ERK phosphorylation [5]: induced ERK phosphorylation within 5 min
ERK phosphorylation [6]: induced ERK phosphorylation within 5 min
CREB phosphorylation [7]: only induced by PTHrP1–36
cAMP production (PTH1R [8]): induced cAMP
calcium flux (PTH1R [9]): triggered increases in calcium flux
ability to induce ERK phosphorylation in PTH1R knockdown cells (PTH1R [10]): abrogated
calcium flux in PTH1R knockdown cells (PTH1R [11]): significantly reduced
prevention of tumour necrosis factor-α-induced cell death (osteoblasts): did not prevent
migration (MSCs): significantly increased migration
migration (MC3T3 cells): significantly increased migration
osteoid in trichrome stained ossicle sections (SCID-Beige mice [12]; n = 3/group): a significant amount of osteoid
trabecular bone volume of hind limbs (SCID-Beige mice [12]; compared to control): significantly more bone
bone formation in ectopic ossicles, μCT (SCID-Beige mice [12]; intermittent, n = 3/group): revealed bone formation
RANKL expression (real-time PCR) (RANKL; [15]): significantly enhanced RANKL expression
ratio of average RANKL:OPG transcripts (RANKL; bone marrow cultures, real-time PCR): 15.03
RANKL expression (RT-PCR) (RANKL; primary bone marrow cultures): increased RANKL expression
OPG expression (real-time PCR) (osteoprotegerin (OPG); [15]): suppressing OPG
OPG expression (RT-PCR) (osteoprotegerin (OPG); primary bone marrow cultures): appeared to suppress the expression of osteoprotegerin (OPG)
bone resorption of calvaria (SCID-Beige mice [13]): displayed areas of extensive bone resorption
bone formation in calvaria ex vivo [14]: no evidence of bone formation
degradation of calvaria ex vivo [14]: significant degradation of the calvaria
